{"source": "ChEMBL document CHEMBL4689842", "about": "“EUbOPEN Chemogenomics Library wave 1” (2021)", "system": "HEK-293T", "test": "Multiplex assay against HEK293T;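 for Population Tubulin-Different-Phenotype (%): share of the cells with healthy nuclei that show this phenotype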", "type": "toxicity, cell-based", "settings": "human", "procedure,_shortened": "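Tubulin, mitochondrial-mass and membrane-permeability phenotypes are per cents of healthy-nucleus cells. Cells were gated by CellPathfinder machine learning into Hoechst high-intensity objects or normal cells, normal cells into healthy, pyknosed or fragmented nuclei, and pyknosed cells into mitotic or apoptotic. Before that, live cells stained at seeding with Hoechst33342, BioTracker Green Microtubule Cytoskeleton Dye, MitoTracker Red and Annexin V Alexa Fluor 680 were imaged on a CQ1 microscope at 37°C and 5% CO2 after compound addition.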", "key": {"[1]": {"settings": "12 h, 1 µM, compound concentration 1 uM, replicate 1"}, "[2]": {"settings": "12 h, 1 µM, compound concentration 1 uM, replicate 2"}, "[3]": {"settings": "12 h, 10 µM, compound concentration 10 uM, replicate 1"}, "[4]": {"settings": "12 h, 10 µM, compound concentration 10 uM, replicate 2"}, "[5]": {"settings": "24 h, 1 µM, compound concentration 1 uM, replicate 1"}, "[6]": {"settings": "24 h, 1 µM, compound concentration 1 uM, replicate 2"}, "[7]": {"settings": "24 h, 10 µM, compound concentration 10 uM, replicate 1"}, "[8]": {"settings": "24 h, 10 µM, compound concentration 10 uM, replicate 2"}, "[9]": {"settings": "48 h, 10 µM, compound concentration 10 uM, replicate 1"}, "[10]": {"settings": "48 h, 10 µM, compound concentration 10 uM, replicate 2"}}, "note": "Several values for one entry are separate records, joined by “and”; a condition that tells them apart may be missing. Equal values may be shown once."}
{"smiles": "CN[C@@H]1C[C@H]2O[C@@](C)([C@@H]1OC)n1c3ccccc3c3c4c(c5c6ccccc6n2c5c31)C(=O)NC4", "note": "[STAUROSPORINE]", "values": [{"measurement": "Population Apoptotic (%)", "setting": "[1]", "result": 27, "unit": "%"}, {"measurement": "Population Fragmented Nuclei (%)", "setting": "[1]", "result": 37, "unit": "%"}, {"measurement": "Population Healthy Nuclei (%)", "setting": "[1]", "result": 16, "unit": "%"}, {"measurement": "Population Hoechst High Intensity Objects (%)", "setting": "[1]", "result": 15, "unit": "%"}, {"measurement": "Population Membrane Permeable-Phenotype (%)", "setting": "[1]", "result": 16, "unit": "%"}, {"measurement": "Population Mitochondria Different-Phenotype (%)", "setting": "[1]", "result": 9, "unit": "%"}, {"measurement": "Population Mitotic Cells (%)", "setting": "[1]", "result": 72, "unit": "%"}, {"measurement": "Population Normal (%)", "setting": "[1]", "result": 84, "unit": "%"}, {"measurement": "Population Pyknosed Nuclei (%)", "setting": "[1]", "result": 46, "unit": "%"}, {"measurement": "Population Tubulin-Different-Phenotype (%)", "setting": "[1]", "result": 32, "unit": "%"}, {"measurement": "Population Apoptotic (%)", "setting": "[2]", "result": 9, "unit": "%"}, {"measurement": "Population Fragmented Nuclei (%)", "setting": "[2]", "result": 18, "unit": "%"}, {"measurement": "Population Healthy Nuclei (%)", "setting": "[2]", "result": 35, "unit": "%"}, {"measurement": "Population Hoechst High Intensity Objects (%)", "setting": "[2]", "result": 10, "unit": "%"}, {"measurement": "Population Membrane Permeable-Phenotype (%)", "setting": "[2]", "result": 12, "unit": "%"}, {"measurement": "Population Mitochondria Different-Phenotype (%)", "setting": "[2]", "result": 13, "unit": "%"}, {"measurement": "Population Mitotic Cells (%)", "setting": "[2]", "result": 90, "unit": "%"}, {"measurement": "Population Normal (%)", "setting": "[2]", "result": 89, "unit": "%"}, {"measurement": "Population Tubulin-Different-Phenotype (%)", "setting": "[2]", "result": 74, "unit": "%"}, {"measurement": "Population Apoptotic (%)", "setting": "[3]", "result": "31% and 93% and 82%"}, {"measurement": "Population Fragmented Nuclei (%)", "setting": "[3]", "result": "37% and 33% and 30%"}, {"measurement": "Population Hoechst High Intensity Objects (%)", "setting": "[3]", "result": "15% and 23% and 17%"}, {"measurement": "Population Membrane Permeable-Phenotype (%)", "setting": "[3]", "result": "20% and 15%"}, {"measurement": "Population Normal (%)", "setting": "[3]", "result": "84% and 76% and 82%"}, {"measurement": "Population Pyknosed Nuclei (%)", "setting": "[3]", "result": "48% and 65% and 66%"}, {"measurement": "Population Tubulin-Different-Phenotype (%)", "setting": "[3]", "result": "25% and 33% and 57%"}, {"measurement": "Population Hoechst High Intensity Objects (%)", "setting": "[4]", "result": "20% and 22% and 11%"}, {"measurement": "Population Mitochondria Different-Phenotype (%)", "setting": "[4]", "result": "23% and 35% and 18%"}, {"measurement": "Population Normal (%)", "setting": "[4]", "result": "79% and 77% and 88%"}, {"measurement": "Population Pyknosed Nuclei (%)", "setting": "[4]", "result": "52% and 55% and 35%"}, {"measurement": "Population Apoptotic (%)", "setting": "[5]", "result": 48, "unit": "%"}, {"measurement": "Population Fragmented Nuclei (%)", "setting": "[5]", "result": 35, "unit": "%"}, {"measurement": "Population Healthy Nuclei (%)", "setting": "[5]", "result": 17, "unit": "%"}, {"measurement": "Population Hoechst High Intensity Objects (%)", "setting": "[5]", "result": 15, "unit": "%"}, {"measurement": "Population Membrane Permeable-Phenotype (%)", "setting": "[5]", "result": 18, "unit": "%"}, {"measurement": "Population Mitochondria Different-Phenotype (%)", "setting": "[5]", "result": 16, "unit": "%"}, {"measurement": "Population Mitotic Cells (%)", "setting": "[5]", "result": 51, "unit": "%"}, {"measurement": "Population Normal (%)", "setting": "[5]", "result": 84, "unit": "%"}, {"measurement": "Population Pyknosed Nuclei (%)", "setting": "[5]", "result": 46, "unit": "%"}, {"measurement": "Population Tubulin-Different-Phenotype (%)", "setting": "[5]", "result": 29, "unit": "%"}, {"measurement": "Population Apoptotic (%)", "setting": "[6]", "result": 28, "unit": "%"}, {"measurement": "Population Fragmented Nuclei (%)", "setting": "[6]", "result": 16, "unit": "%"}, {"measurement": "Population Healthy Nuclei (%)", "setting": "[6]", "result": 30, "unit": "%"}, {"measurement": "Population Hoechst High Intensity Objects (%)", "setting": "[6]", "result": 14, "unit": "%"}, {"measurement": "Population Membrane Permeable-Phenotype (%)", "setting": "[6]", "result": 10, "unit": "%"}, {"measurement": "Population Mitochondria Different-Phenotype (%)", "setting": "[6]", "result": 25, "unit": "%"}, {"measurement": "Population Mitotic Cells (%)", "setting": "[6]", "result": 71, "unit": "%"}, {"measurement": "Population Normal (%)", "setting": "[6]", "result": 85, "unit": "%"}, {"measurement": "Population Pyknosed Nuclei (%)", "setting": "[6]", "result": 52, "unit": "%"}, {"measurement": "Population Tubulin-Different-Phenotype (%)", "setting": "[6]", "result": 73, "unit": "%"}, {"measurement": "Population Apoptotic (%)", "setting": "[7]", "result": "58% and 87% and 91%"}, {"measurement": "Population Fragmented Nuclei (%)", "setting": "[7]", "result": "37% and 33% and 27%"}, {"measurement": "Population Hoechst High Intensity Objects (%)", "setting": "[7]", "result": "19% and 21% and 24%"}, {"measurement": "Population Normal (%)", "setting": "[7]", "result": "80% and 75%"}, {"measurement": "Population Pyknosed Nuclei (%)", "setting": "[7]", "result": "46% and 65% and 70%"}, {"measurement": "Population Fragmented Nuclei (%)", "setting": "[8]", "result": "12% and 32%"}, {"measurement": "Population Hoechst High Intensity Objects (%)", "setting": "[8]", "result": "13% and 29% and 22%"}, {"measurement": "Population Membrane Permeable-Phenotype (%)", "setting": "[8]", "result": "12% and 14%"}, {"measurement": "Population Mitochondria Different-Phenotype (%)", "setting": "[8]", "result": "25% and 57% and 62%"}, {"measurement": "Population Normal (%)", "setting": "[8]", "result": "86% and 70% and 77%"}, {"measurement": "Population Pyknosed Nuclei (%)", "setting": "[8]", "result": "48% and 55% and 66%"}, {"measurement": "Population Tubulin-Different-Phenotype (%)", "setting": "[8]", "result": "86% and 61% and 87%"}, {"measurement": "Population Apoptotic (%)", "setting": "[9]", "result": "96% and 92%"}, {"measurement": "Population Fragmented Nuclei (%)", "setting": "[9]", "result": "36% and 37%"}, {"measurement": "Population Healthy Nuclei (%)", "setting": "[9]", "result": "0% and 1%"}, {"measurement": "Population Hoechst High Intensity Objects (%)", "setting": "[9]", "result": "22% and 19%"}, {"measurement": "Population Membrane Permeable-Phenotype (%)", "setting": "[9]", "result": 0, "unit": "%"}, {"measurement": "Population Mitochondria Different-Phenotype (%)", "setting": "[9]", "result": "100% and 80%"}, {"measurement": "Population Mitotic Cells (%)", "setting": "[9]", "result": "3% and 7%"}, {"measurement": "Population Normal (%)", "setting": "[9]", "result": "77% and 80%"}, {"measurement": "Population Pyknosed Nuclei (%)", "setting": "[9]", "result": 62, "unit": "%"}, {"measurement": "Population Tubulin-Different-Phenotype (%)", "setting": "[9]", "result": "100% and 60%"}, {"measurement": "Population Apoptotic (%)", "setting": "[10]", "result": "97% and 93%"}, {"measurement": "Population Fragmented Nuclei (%)", "setting": "[10]", "result": "23% and 21%"}, {"measurement": "Population Healthy Nuclei (%)", "setting": "[10]", "result": "19% and 17%"}, {"measurement": "Population Hoechst High Intensity Objects (%)", "setting": "[10]", "result": "21% and 26%"}, {"measurement": "Population Membrane Permeable-Phenotype (%)", "setting": "[10]", "result": "6% and 5%"}, {"measurement": "Population Mitochondria Different-Phenotype (%)", "setting": "[10]", "result": "66% and 73%"}, {"measurement": "Population Mitotic Cells (%)", "setting": "[10]", "result": "2% and 6%"}, {"measurement": "Population Normal (%)", "setting": "[10]", "result": 73, "unit": "%"}, {"measurement": "Population Pyknosed Nuclei (%)", "setting": "[10]", "result": "57% and 61%"}, {"measurement": "Population Tubulin-Different-Phenotype (%)", "setting": "[10]", "result": "72% and 84%"}]}
